Data taken from ChEMBL document CHEMBL4619817, “Stereochemical Differences in Fluorocyclopropyl Amides Enable Tuning of Btk Inhibition and Off-Target Activity” (ACS Med Chem Lett, 2020).

Key:
[1] = Metabolic stability in human liver microsomes assessed as intrinsic clearance at 1 uM measured upto 60 mins by LC-MS/MS analysis; format: ADME, Microsome; details: read-out: CLH
[2] = Apparent permeability from apical to basolateral side in MDCK cells at 10 uM incubated for 3 hrs by LC-MS/MS analysis; format: ADME, cell-based, Canis lupus familiaris; details: dog
[3] = Lipophilicity, logD of compound at 7.4 by the LC/MS based microscale shake flask method; format: physicochemical; details: octanol/water, pH 7.4
Method in brief: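 LogD measured by high-throughput microscale shake flask with LC tandem MS quantitation.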

[4] = Metabolic stability in rat liver microsomes assessed as intrinsic clearance at 1 uM measured upto 60 mins by LC-MS/MS analysis; format: ADME, Microsome; details: read-out: CLH
[5] = Metabolic stability in dog Hepatocyte assessed as intrinsic clearance at 1 uM measured upto 60 mins by LC-MS/MS analysis; format: ADME, cell-based, Canis lupus familiaris; details: hepatocytes, read-out: CLH
[6] = Metabolic stability in dog Hepatocyte assessed as compound hydrolysis at 5 uM incubated for 3 hrs by LC-MS/MS analysis; format: ADME, cell-based, Canis lupus familiaris; details: hepatocytes, read-out: Drug degradation
Method in brief: (§1)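 Compound incubated at 5 μM in cryopreserved hepatocytes (∼1.0 × 10^6 cells/mL) for 3 h; percent amide hydrolysis determined.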

[7] = Oral bioavailability in Sprague-Dawley rat at 1 mg/kg measured upto 8 hrs by LC-MS/MS analysis; format: ADME, organism-based; details: in vivo
[8] = Metabolic stability in human Hepatocyte assessed as intrinsic clearance at 1 uM measured upto 60 mins by LC-MS/MS analysis; format: ADME, cell-based; details: hepatocytes, read-out: CLH
[9] = Metabolic stability in human Hepatocyte assessed as compound hydrolysis at 5 uM incubated for 3 hrs by LC-MS/MS analysis; format: ADME, cell-based; details: hepatocytes, read-out: Drug degradation; method in brief: as §1
[10] = Oral bioavailability in Beagle dog at 2 mg/kg measured upto 24 hrs by LC-MS/MS analysis; format: ADME, organism-based, Canis lupus familiaris; details: in vivo
[11] = Unbound clearance in Sprague-Dawley rat at 1 mg/kg, po measured upto 8 hrs by LC-MS/MS analysis; format: ADME, organism-based; details: in vivo
[12] = Metabolic stability in rat Hepatocyte assessed as compound hydrolysis at 5 uM incubated for 3 hrs by LC-MS/MS analysis; format: ADME, cell-based; details: hepatocytes, read-out: Drug degradation; method in brief: as §1
[13] = Clearance in Sprague-Dawley rat at 0.2 mg/kg, iv measured upto 8 hrs by LC-MS/MS analysis; format: ADME, organism-based; details: in vivo
[14] = Clearance in Beagle dog at 1 mg/kg, iv measured upto 24 hrs by LC-MS/MS analysis; format: ADME, organism-based, Canis lupus familiaris; details: in vivo
[15] = Metabolic stability in dog liver microsomes assessed as intrinsic clearance at 1 uM measured upto 60 mins by LC-MS/MS analysis; format: ADME, Canis lupus familiaris, Microsome; details: read-out: CLH
[16] = Metabolic stability in rat Hepatocyte assessed as intrinsic clearance at 1 uM measured upto 60 mins by LC-MS/MS analysis; format: ADME, cell-based; details: hepatocytes, read-out: CLH
[17] = Oral bioavailability in Beagle dog at 5 mg/kg measured upto 24 hrs by LC-MS/MS analysis; format: ADME, organism-based, Canis lupus familiaris; details: in vivo

SMILES | CLint scaled at 1 µM [1] | logD [3] | CLint scaled at 1 µM [4] | other results
Cn1cc(-c2ccnc(-n3ncc4cc(C(C)(C)C)cc(F)c4c3=O)c2CO)cc(NC(=O)[C@H]2C[C@@H]2F)c1=O | 8.5 mL/min/kg | 3 | 14 mL/min/kg | Papp A→B at 3 h, 10 µM [2]: 10.8 ×10⁻⁶ cm/s
Cn1cc(-c2ccnc(-n3ncc4cc(C(C)(C)C)cc(F)c4c3=O)c2CO)cc(NC(=O)[C@@H]2C[C@@H]2F)c1=O | 8 mL/min/kg | 1.6 | 11 mL/min/kg | CLint scaled at 1 µM [5]: < 21 mL/min/kg; metabolised at 3 h, 5 µM [6]: ≤ 1%; bioavailability [7]: 40%; CLint scaled at 1 µM [8]: 6.2 mL/min/kg; metabolised at 3 h, 5 µM [9]: ≤ 1%; bioavailability [10]: 123%; CL free [11]: 326 mL/min/kg; Papp A→B at 3 h, 10 µM [2]: 12.1 to 12.5 ×10⁻⁶ cm/s; metabolised at 3 h, 5 µM [12]: ≤ 1%; clearance [13]: 15 mL/min/kg; clearance [14]: 2 mL/min/kg; CLint scaled at 1 µM [15]: 20 mL/min/kg; CLint scaled at 1 µM [16]: 11 mL/min/kg
Cn1cc(-c2cc(F)cc(-n3ncc4cc(C(C)(C)C)cc(F)c4c3=O)c2CO)cc(NC(=O)[C@H]2C[C@H]2F)c1=O |  | 2 |  | 
Cn1cc(-c2ccnc(-n3ncc4cc(C(C)(C)C)cc(F)c4c3=O)c2CO)cc(NC(=O)[C@@H]2C[C@H]2F)c1=O | 4.6 mL/min/kg | 2.5 | 15 mL/min/kg | Papp A→B at 3 h, 10 µM [2]: 14 ×10⁻⁶ cm/s
Cn1cc(-c2ccnc(N3CCc4c(cc5n4CCCC5)C3=O)c2CO)cc(NC(=O)C2CC2)c1=O | 9.8 mL/min/kg | 1.2 | 20 mL/min/kg | 
Cn1cc(-c2ccnc(-n3ncc4cc(C(C)(C)C)cc(F)c4c3=O)c2CO)cc(NC(=O)C2CC2)c1=O | 3.2 mL/min/kg | 2.5 | 13 mL/min/kg | Papp A→B at 3 h, 10 µM [2]: 13.5 ×10⁻⁶ cm/s
Cn1cc(-c2cc(F)cc(-n3ncc4cc(C(C)(C)C)cc(F)c4c3=O)c2CO)cc(NC(=O)[C@@H]2C[C@@H]2F)c1=O |  | 2.8 |  | 
Cn1nc(-c2ccnc(-n3ncc4cc(C(C)(C)C)cc(F)c4c3=O)c2CO)cc(NC(=O)[C@@H]2C[C@@H]2F)c1=O | 7.4 mL/min/kg | 1.7 | 16 mL/min/kg | 
Cn1cc(-c2ccnc(-n3ncc4cc(C(C)(C)C)cc(F)c4c3=O)c2CO)nc(NC(=O)[C@@H]2C[C@@H]2F)c1=O | < 3.9 mL/min/kg | 1.3 | 13 mL/min/kg | 
Cn1cc(-c2ccnc(-n3ncc4cc(C(C)(C)C)cc(F)c4c3=O)c2CO)cc(NC(=O)[C@H]2C[C@H]2F)c1=O | 5.5 mL/min/kg | 2 | 11 mL/min/kg | Papp A→B at 3 h, 10 µM [2]: 6.4 ×10⁻⁶ cm/s
Cn1cc(-c2ccnc(-n3ncc4c5c(sc4c3=O)CCCC5)c2CO)cc(NC(=O)C2CC2)c1=O | 7.4 mL/min/kg | 2.1 | 8.4 mL/min/kg | 
C[C@H]1CN(C2COC2)CCN1c1ccc(Nc2cc(-c3ccnc(N4CCn5c(cc6c5CC(C)(C)C6)C4=O)c3CO)cn(C)c2=O)nc1 [FENEBRUTINIB] | 9.5 mL/min/kg | 1.6 | 14 mL/min/kg | CLint scaled at 1 µM [5]: < 21 mL/min/kg; bioavailability [7]: 96%; CLint scaled at 1 µM [8]: 9.3 mL/min/kg; bioavailability [17]: 130%; CL free [11]: 314 mL/min/kg; Papp A→B at 3 h, 10 µM [2]: 15.1 ×10⁻⁶ cm/s; clearance [13]: 22 mL/min/kg; clearance [14]: 12 mL/min/kg; CLint scaled at 1 µM [15]: 29 mL/min/kg; CLint scaled at 1 µM [16]: 10 mL/min/kg

Further lines, with some results ahead:

CLint scaled at 1 µM [1] | logD [3] | CLint scaled at 1 µM [4] | SMILES | other results
 | 2.5 |  | Cn1cc(-c2ccnc(N3CCn4c(cc5c4CC(C)(C)C5)C3=O)c2CO)cc(NC(=O)C2(F)CC2)c1=O | 
 | 3.3 |  | Cn1cc(-c2ccnc(N3CCn4c(cc5c4CC(C)(C)C5)C3=O)c2CO)cc(NC(=O)C2CCC2)c1=O | 
 | 1.5 |  | COCC(=O)Nc1cc(-c2ccnc(N3CCn4c(cc5c4CC(C)(C)C5)C3=O)c2CO)cn(C)c1=O | 
 | 3.2 |  | CC(C)C(=O)Nc1cc(-c2ccnc(N3CCn4c(cc5c4CC(C)(C)C5)C3=O)c2CO)cn(C)c1=O | 
 | 2.2 |  | Cn1cc(-c2ccnc(N3CCn4c(cc5c4CC(C)(C)C5)C3=O)c2CO)cc(NC(=O)C2COC2)c1=O | 
 | 1.8 |  | Cn1cc(-c2ccnc(N3CCn4c(cc5c4CC(C)(C)C5)C3=O)c2CO)cc(NC(=O)C2(O)CC2)c1=O | 
 | 2 |  | Cn1cc(-c2ccnc(N3CCn4c(cc5c4CC(C)(C)C5)C3=O)c2CO)cc(NC(=O)c2cccnc2)c1=O | 
 | 2.5 |  | Cn1cc(-c2ccnc(N3CCn4c(cc5c4CC(C)(C)C5)C3=O)c2CO)cc(NC(=O)[C@@H]2C[C@@H]2F)c1=O | 
 | 2.3 |  | Cn1cc(-c2ccnc(N3CCn4c(cc5c4CC(C)(C)C5)C3=O)c2CO)cc(NC(=O)[C@H]2C[C@H]2F)c1=O | 
5.3 mL/min/kg | 3 | 7.2 mL/min/kg | Cn1cc(-c2ccnc(N3CCn4c(cc5c4CC(C)(C)C5)C3=O)c2CO)cc(NC(=O)C2CC2)c1=O | 
 | 2.1 |  | Cn1cc(-c2ccnc(N3CCn4c(cc5c4CC(C)(C)C5)C3=O)c2CO)cc(NC(=O)[C@@H]2CCCO2)c1=O | 
 | 2.1 |  | CC(=O)Nc1cc(-c2ccnc(N3CCn4c(cc5c4CC(C)(C)C5)C3=O)c2CO)cn(C)c1=O | 
 | 3.4 |  | Cn1cc(-c2ccnc(N3CCn4c(cc5c4CC(C)(C)C5)C3=O)c2CO)cc(NC(=O)CC2CC2)c1=O | 
 | 2.3 |  | Cn1cc(-c2ccnc(N3CCn4c(cc5c4CC(C)(C)C5)C3=O)c2CO)cc(NC(=O)CN2CCOCC2)c1=O | 
 | 2.5 |  | CCC(=O)Nc1cc(-c2ccnc(N3CCn4c(cc5c4CC(C)(C)C5)C3=O)c2CO)cn(C)c1=O | 
 | 2.6 |  | CCCC(=O)Nc1cc(-c2ccnc(N3CCn4c(cc5c4CC(C)(C)C5)C3=O)c2CO)cn(C)c1=O | 
